The nature of the data set: Toxicity liver stage against HepG2, at 10uM. Format: cell-based. Details: test concentration 10 uM, cell line HepG2-A16-CD81EGFP. The following applies: human, HepG2-A16-CD81EGFP cells; read-out: INHIBITION
In short, it runs like this:
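Uninfected HepG2-A16-CD81EGFP cells, 3 × 10^3 per well, 1536-well, plated on prespotted compound at 10 μM final, parasite-free screening media added to match infected plates; puromycin 10 μM positive, DMSO 0.5% negative; run in parallel with 48 h PbLuc assay at 37 °C, 5% CO2; viability by CellTiter-Glo luminescence, normalized to controls.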
`COCc1cc(CC2(NCc3ccccc3Cl)COC2)no1`: the cytotoxicity at 10 µM is -9.09%.

In the case of `CC(C)(C)c1c[nH]c([C@@H]2COCCN2C2CCNCC2)n1`, the cytotoxicity at 10 µM worked out at 6.07%.

Turning to `O=C1CO[C@H]2CN(Cc3ccc4c(c3)OCO4)C[C@H]2N1`, the cytotoxicity at 10 µM worked out at 0.801%.

For the compound `COc1ccccc1CN1CC(OC)CN(C(=O)OCC(C)C)CC1=O` (configuration not stated), the cytotoxicity at 10 µM was -12%.

As for `COC1CCN(C(=O)NCC(N)=O)CC(=O)N(C)c2ccccc21` (configuration not stated), the cytotoxicity at 10 µM is 4.79%.

In the case of `CN1C(=O)CCc2cc(NC(=O)C3CCCC3)ccc21`, the cytotoxicity at 10 µM is -9.79%.

In the case of `Cc1cc(CNC(=O)COc2ccccc2F)c(C)o1`, the cytotoxicity at 10 µM is -2.33%.

`O=C(NC1(c2nc(C3CC3)no2)CCCCC1)c1cccnc1O`: the cytotoxicity at 10 µM was -8.92%.

In the case of `O=C(NCc1cccs1)NCC(O)c1ccoc1` (configuration not stated), the cytotoxicity at 10 µM is -11.9%.

With `CN1C(=O)CCC12CCN(Cc1ccco1)CC2`, the cytotoxicity at 10 µM stood at 1.61%.

In the case of `CC(C)COCC1CN(Cc2ccsc2)Cc2ncn(C)c21` (configuration not stated), the cytotoxicity at 10 µM was found to be 6.61%.

For the compound `O=C(C1CC=CC1)N1CCc2ncnc(-c3ccncc3)c2CC1`, the cytotoxicity at 10 µM worked out at 2.31%.

In the case of `CCOCCNS(=O)(=O)c1cc(C)c2nc(O)cc(C)c2c1`, the cytotoxicity at 10 µM was -4.77%.

`CCc1nnc(SCc2nonc2C)n1C1CC1`: the cytotoxicity at 10 µM was 0.649%.

On to `CC(C)C(=O)N1CCCC(Cc2cccnc2)C1` (configuration not stated), for which the cytotoxicity at 10 µM was -1.55%.

For the compound `O[C@@H]1C[C@H]2CN(CC3CCCCC3)[C@H](Cc3ccccc3)CN2C1`, the cytotoxicity at 10 µM amounted to 0.13%.

For the compound `Cc1ocnc1C(=O)N(C)[C@@H]1CC[C@@H](Oc2ccccc2)[C@@H]1O`, the cytotoxicity at 10 µM was -0.658%.

`Cc1nn(C)cc1S(=O)(=O)N[C@@H]1CC[C@@H](n2ccnc2C)[C@@H]1O`: the cytotoxicity at 10 µM was -3.43%.

Turning to `CO[C@H]1CN(C(=O)c2cn3cc(C)ccc3n2)CC[C@@]12CCCO2`, the cytotoxicity at 10 µM came out at 3.6%.

In the case of `Cc1cccc(-c2nccnc2C2CCCN(C)C2)c1` (configuration not stated), the cytotoxicity at 10 µM was 0.83%.

Turning to `CNc1cccc(CC2COCCN(C(=O)c3cncs3)C2)n1` (configuration not stated), the cytotoxicity at 10 µM came to 6.42%.

In the case of `CN(c1ccccc1)c1ccc(CC2CCCN(CCO)C2)nn1` (configuration not stated), the cytotoxicity at 10 µM is -9.3%.

Consider `COc1ccc(-c2nccc(C3CCCN3C)n2)cc1` (configuration not stated), for which the cytotoxicity at 10 µM was found to be 9.97%.

On to `Cc1cc(N(C)C)nc(C2(C)CCCN2C(=O)c2cnccn2)n1` (configuration not stated), for which the cytotoxicity at 10 µM is -1.19%.

For `CCOc1cccc(CNC(=O)C(C)(C)C#N)c1OC(F)F`, the cytotoxicity at 10 µM was -45.5%.

Consider `CS(=O)(=O)NC(=O)c1ccn(-c2cccc(Br)c2)n1`, for which the cytotoxicity at 10 µM was -3.64%.

As for `Oc1c(F)cc(CNc2cccc(-c3nnc[nH]3)c2)cc1F`, the cytotoxicity at 10 µM was -44.2%.

With `Cc1cc(NC(=O)NCCC(=O)N2CCCc3ccccc32)no1`, the cytotoxicity at 10 µM is -5.96%.

Take `CCc1ccc(CNC(=O)CCNc2ncccn2)s1`: the cytotoxicity at 10 µM was 3.73%.

As for `CN(C)C1Cc2ccccc2N(S(=O)(=O)c2ccc(C#N)cc2)C1` (configuration not stated), the cytotoxicity at 10 µM amounted to 2.91%.

Regarding `CS(=O)(=O)NC1CCCN(Cc2ccc(OCc3ccccn3)cc2)C1` (configuration not stated), the cytotoxicity at 10 µM was determined as 1.8%.

For the compound `CS(=O)(=O)NC1CCCN(Cc2ccccn2)C1` (configuration not stated), the cytotoxicity at 10 µM was 4.74%.

Regarding `COC(=O)CCNC(=O)c1cc(Br)c2c(c1)OCCO2`, the cytotoxicity at 10 µM amounted to 11%.

Consider `Cc1cc2n(n1)CC(CNC1CCN(Cc3ccncc3)CC1)CN2` (configuration not stated), for which the cytotoxicity at 10 µM was determined as 1.78%.

As for `Cc1ccc(C(=O)NC2CCOc3ccccc32)cc1S(C)(=O)=O` (configuration not stated), the cytotoxicity at 10 µM was -3.83%.

Take `COc1ccc(-c2cnc(CN3CCCC3Cn3cncn3)o2)cc1` (configuration not stated): the cytotoxicity at 10 µM amounted to 3.41%.

In the case of `CCN(C(c1ccc(OC)cc1)c1cccnc1)S(C)(=O)=O` (configuration not stated), the cytotoxicity at 10 µM came to 9.62%.

Consider `Cc1ccc(Br)c(S(=O)(=O)NCc2cnn(C)c2)c1`, for which the cytotoxicity at 10 µM is 6.95%.

In the case of `O=S(=O)(NCc1cccnc1OC1CCCC1)N1CCOCC1`, the cytotoxicity at 10 µM is 1.46%.

With `CC(C)c1nc(S(=O)(=O)N2CCSc3ccccc32)c[nH]1`, the cytotoxicity at 10 µM is 2.7%.

Take `N#Cc1ccc(N2CCN(c3cnccn3)CC2)cc1C(F)(F)F`: the cytotoxicity at 10 µM is 38.6%.

Consider `Cn1cc(S(=O)(=O)NCCc2nnc3ccccn23)cn1`, for which the cytotoxicity at 10 µM was found to be 8.43%.

For `CSC1(CNC(=O)NC(C)c2ccc(F)cc2)CCOCC1` (configuration not stated), the cytotoxicity at 10 µM stood at 6.88%.

Regarding `COc1cccc(CNCc2cccnc2-n2cccn2)c1OC`, the cytotoxicity at 10 µM turned out to be 2.86%.

Consider `COc1cccc(NC(=O)NC2(c3noc(CN(C)C)n3)CCCC2)c1`, for which the cytotoxicity at 10 µM was 2.6%.

Consider `CSc1ccc(OCCN2CCNC(=O)C2C)cc1` (configuration not stated), for which the cytotoxicity at 10 µM turned out to be 8.57%.

Take `Cc1cc(=O)n2nc(Oc3ccc(Cl)c(C)c3)sc2n1`: the cytotoxicity at 10 µM is -19%.

In the case of `CCS(=O)(=O)N1CCN(C)c2ncccc2C1`, the cytotoxicity at 10 µM came out at 2.88%.

For `CC(=O)N1CCC2(CCN(C(=O)c3ccc(C)c(C(F)(F)F)c3)CC2)C1`, the cytotoxicity at 10 µM worked out at 3.73%.

For the compound `CCc1ncc(-c2nccn2-c2cccc(CC(=O)O)c2)cn1`, the cytotoxicity at 10 µM came to 10.2%.

In the case of `CN1CC2(CCCN(C(=O)Cc3cccc(O)c3)C2)OC1=O` (configuration not stated), the cytotoxicity at 10 µM came out at 4.61%.

Consider `O=C(c1ccc(-c2nc[nH]n2)cc1)N1CC[C@H](CO)[C@@H](O)C1`, for which the cytotoxicity at 10 µM came out at 0.466%.

As for `O=C(CCc1cn[nH]c1)N1C[C@@H](CN2CCOCC2)C[C@H](CO)C1`, the cytotoxicity at 10 µM turned out to be 3.13%.

With `CS(=O)(=O)c1cnc(C2CCCC2)nc1C1CCCNC1` (configuration not stated), the cytotoxicity at 10 µM is -6.35%.

Consider `COCCN(CC1CC1)c1nc(CCN)nc2ccccc12`, for which the cytotoxicity at 10 µM turned out to be 9.22%.

With `CSCC(=O)N1CCC(Oc2cccc(C)c2)CC1`, the cytotoxicity at 10 µM was determined as 1.98%.

For `CN(CCc1ccccn1)C(=O)CCC1CCCN(c2ncccn2)C1` (configuration not stated), the cytotoxicity at 10 µM came to 1.64%.

For the compound `CN(C)[C@@H]1C[C@@H](CO)N(C(=O)Nc2ccc(SC(F)(F)F)cc2)C1`, the cytotoxicity at 10 µM is -0.187%.

Take `Cc1ccsc1[C@@H]1CCN(C(=O)c2ccc(-c3cc[nH]n3)cc2)C[C@H]1O`: the cytotoxicity at 10 µM amounted to 4.28%.

With `CN(CCN1CCCCCC1)C(=O)c1cc(CN2CCCC(O)C2)on1` (configuration not stated), the cytotoxicity at 10 µM is -0.641%.

On to `COc1ccc(-n2nc(C(C)C)nc2COC(C)C)cc1`, for which the cytotoxicity at 10 µM was 1.56%.

As to `CCCN(Cc1nccn1C)C(=O)C(CC)Nc1cccc(OC)c1` (configuration not stated), the cytotoxicity at 10 µM came out at 0.417%.

Take `c1ccc2c3c([nH]c2c1)CN(Cc1cc2n(n1)CCNC2)CC3`: the cytotoxicity at 10 µM turned out to be 3.06%.

Regarding `CC1CCc2n[nH]c(C(=O)N3CCc4c(nc(N(C)C)[nH]c4=O)C3)c2C1` (configuration not stated), the cytotoxicity at 10 µM turned out to be 21.4%.

On to `Cc1nc(N(C)CCCc2nccn2C)c2c(C)nn(C)c2n1`, for which the cytotoxicity at 10 µM is 5.84%.

In the case of `CC(C)[C@@H](C)NC1CCN(c2ccc(-n3ccnc3)cc2)CC1`, the cytotoxicity at 10 µM is 0.487%.

For the compound `CCCn1cnnc1CN(C)C(=O)CCC(=O)Nc1cc(C)ccc1F`, the cytotoxicity at 10 µM was 16.1%.

In the case of `Cc1cc2cccc(NC(=O)N3CCC(N4CCSCC4)CC3)c2o1`, the cytotoxicity at 10 µM was -3.25%.

For `Cc1ccc(S(N)(=O)=O)cc1C(=O)N1CCc2c(ncnc2N(C)C)C1`, the cytotoxicity at 10 µM was -2.71%.

Turning to `CCc1cc(N[C@H](C(N)=O)C(C)C)n2nc(C)c(C)c2n1`, the cytotoxicity at 10 µM worked out at 5.88%.

Consider `CCCc1nc(C(=O)NC(COC)c2ccnn2C)cs1` (configuration not stated), for which the cytotoxicity at 10 µM is -2.37%.

Turning to `Cc1cccnc1CC(C)N(C)C(=O)c1cccs1` (configuration not stated), the cytotoxicity at 10 µM was -1.02%.

For `Cn1ccnc1CN1CCC(c2nnc(Cn3cccn3)n2C)CC1`, the cytotoxicity at 10 µM worked out at 17.4%.

As to `CC(C)(NC(=O)C1CCN(C2CCCCC2)CC1)c1nnc(N)s1`, the cytotoxicity at 10 µM stood at 6.17%.

For `COc1cccc(N2CCN(C(=O)CCO)CC2=O)c1`, the cytotoxicity at 10 µM was 3.75%.

Turning to `CC(c1cc(F)ccc1F)N(C)Cc1nc2c(cnn2C)c(=O)[nH]1` (configuration not stated), the cytotoxicity at 10 µM was -7.8%.

With `CC(=O)N1CCCN(C(=O)NCCNc2ccccn2)CC1`, the cytotoxicity at 10 µM is -4.07%.

Regarding `c1ccc2oc(CN3CCCC(Cn4cncn4)C3)nc2c1` (configuration not stated), the cytotoxicity at 10 µM was -7.3%.

On to `CCn1ccnc1CN1CCCN(C(=O)c2ccsc2)CC1`, for which the cytotoxicity at 10 µM is -6.63%.

As for `COC(=O)c1cccn1C1CCN(C(=O)c2cc(C)ccc2O)CC1`, the cytotoxicity at 10 µM is -3.22%.

For `CC(O)CN1CCN(C(=O)c2ccc(Br)o2)CC1` (configuration not stated), the cytotoxicity at 10 µM is -8.6%.

As to `CCCc1noc(CN2CCCC2c2ccsc2)n1` (configuration not stated), the cytotoxicity at 10 µM was -18.8%.

Take `COc1c(C2CCCN2C(=O)Cc2c(C)noc2C)c(C)nn1C` (configuration not stated): the cytotoxicity at 10 µM was -12.9%.

As to `CCn1cc(-c2cncn2CCc2ccc3c(c2)OCCO3)cn1`, the cytotoxicity at 10 µM turned out to be 18.7%.

`CC(=O)N1CCN(c2cncc(C3CCNCC3)n2)CC1`: the cytotoxicity at 10 µM was determined as 16.8%.

As to `CNC(=O)C1(N2CCC[C@H]2C(=O)NC2CC2)CCCCC1`, the cytotoxicity at 10 µM is -1.69%.

Take `Cn1nccc1CN1CCOC(c2cccc(-c3cncnc3)n2)C1` (configuration not stated): the cytotoxicity at 10 µM amounted to 0.88%.

With `CN1C(Cn2cccn2)C[C@@H]2CN(C(=O)c3cccc(C#N)c3)CC[C@@H]21` (some centres not stated), the cytotoxicity at 10 µM turned out to be 3.1%.

As to `O=C1CC2(CNCCN(C(=O)Nc3ccccc3)C2)CN1` (configuration not stated), the cytotoxicity at 10 µM is 2.23%.

For the compound `CC(=O)N1CCN(Cc2ccsc2)CC2(CC(=O)N(C)C2)C1` (configuration not stated), the cytotoxicity at 10 µM is -1.27%.

For `CCN(CC)Cc1cn2c(n1)CN(Cc1c(C)noc1C)CC2`, the cytotoxicity at 10 µM was -0.0472%.

As to `Cc1cnccc1-c1cnn(CCNC(=O)c2cccnc2)c1C1CC1`, the cytotoxicity at 10 µM is 4.34%.

For `CNc1cc(C2CCCNC2)nc(C)n1` (configuration not stated), the cytotoxicity at 10 µM is 8.37%.

On to `CCS(=O)(=O)N1C[C@@H](OCc2ccccn2)[C@@H]2OCCC[C@@H]21`, for which the cytotoxicity at 10 µM is -2.31%.

In the case of `O=C(C1CCCC1)N1C[C@@H]2CCN(c3cnccn3)C[C@@H]2C1`, the cytotoxicity at 10 µM came to 3.44%.

For the compound `N#CC1Sc2nnc(-c3ccccc3Br)n2N=C1N` (configuration not stated), the cytotoxicity at 10 µM is -4.81%.

Consider `COCCN1C(=O)[C@@H]2CC[C@H]1CN(Cc1nnc(C3CC3)o1)C2`, for which the cytotoxicity at 10 µM worked out at 11.6%.

The values above are taken from ChEMBL document CHEMBL4513216, “Probing the Open Global Health Chemical Diversity Library for Multistage-Active Starting Points for Next-Generation Antimalarials” (ACS Infect Dis, 2020).
